{"source": "ChEMBL document CHEMBL4354800", "about": "“Amphiphilic nebramine-based hybrids Rescue legacy antibiotics from intrinsic resistance in multidrug-resistant Gram-negative bacilli” (Eur J Med Chem, 2019)", "key": {"Pseudomonas aeruginosa [1]": {"tested_on": "Pseudomonas aeruginosa", "assay": "Potentiation of moxifloxacin-induced antibacterial activity against MDR/XDR Pseudomonas aeruginosa isolate PA260-97103 harboring GyrA T83I mutant assessed as fold reduction in moxifloxacin MIC at 7.5 uM incubated for 18 hrs by broth microdilution method", "type": "functional", "outline": "(§1)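 CLSI broth microdilution. Overnight cultures were set to 0.5 McFarland in saline, diluted 1:50 in Mueller-Hinton broth to a final 5 × 10^5 CFU/mL, and incubated 18 h at 37 °C against 2-fold antibiotic dilutions. A fixed adjuvant level was present throughout. MIC = lowest concentration with no visible turbidity, confirmed at 590 nm. Potentiation = fold drop in antibiotic MIC versus antibiotic alone.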"}, "Pseudomonas aeruginosa [2]": {"tested_on": "Pseudomonas aeruginosa", "assay": "Potentiation of minocycline-induced antibacterial activity against MDR/XDR Pseudomonas aeruginosa isolate 91433 devoid of GyrA T83I mutant assessed as fold reduction in minocycline MIC at 7.5 uM incubated for 18 hrs by broth microdilution method", "type": "functional"}, "Pseudomonas aeruginosa [3]": {"tested_on": "Pseudomonas aeruginosa", "assay": "Potentiation of rifampicin-induced antimicrobial activity against MDR/XDR Pseudomonas aeruginosa isolate PA260-97103 harboring GyrA Thr83Ile mutant assessed as rifampicin MIC50 incubated for 18 hrs by broth microdilution method (reference value: 8 microg/ml)", "type": "functional", "conditions": "isolate PA260-97103, 18 h"}, "Pseudomonas aeruginosa [4]": {"tested_on": "Pseudomonas aeruginosa", "assay": "Potentiation of rifampicin-induced antimicrobial activity against MDR/XDR Pseudomonas aeruginosa isolate PA264-104354 harboring GyrA Thr83Ile mutant assessed as rifampicin MIC50 incubated for 18 hrs by broth microdilution method (reference value: 8 microg/ml)", "type": "functional", "conditions": "isolate PA264-104354, 18 h"}, "Klebsiella pneumoniae [5]": {"tested_on": "Klebsiella pneumoniae", "assay": "Potentiation of rifampicin-induced antibacterial activity against Klebsiella pneumoniae 116381 assessed as fold reduction in rifampicin MIC at 7.5 uM incubated for 18 hrs by broth dilution method", "type": "functional", "outline": "(§2)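 Antibiotic MIC determined by CLSI broth microdilution (MHB, 5 × 10^5 CFU/mL, 18 h, 37 °C), once alone and once with a fixed concentration of the adjuvant. Potentiation is the ratio of the antibiotic MIC alone to its MIC in the presence of the adjuvant.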"}, "Pseudomonas aeruginosa [6]": {"tested_on": "Pseudomonas aeruginosa", "assay": "Potentiation of minocycline-induced bactericidal activity in Pseudomonas aeruginosa PAO1 at 0.5 times MIC incubated for 24 hrs in presence of 4 ug/ml minocycline by time kill curve assay relative to control", "type": "functional", "outline": "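Time-kill. An overnight PAO1 culture was adjusted to 0.5 McFarland in saline and diluted 1:50 in LB. Cells were exposed to the adjuvant at ½× MIC plus fixed minocycline for 24 h at 37 °C. Aliquots taken at intervals were serially diluted in PBS and plated on LB agar; colonies were counted after 20 h at 37 °C. Controls were untreated cells and colistin at 4× MIC.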"}, "Pseudomonas aeruginosa [7]": {"tested_on": "Pseudomonas aeruginosa", "assay": "Potentiation of minocycline-induced antimicrobial activity against MDR/XDR Pseudomonas aeruginosa isolate PA259-96918 harboring GyrA Thr83Ile mutant assessed as minocycline MIC80 incubated for 18 hrs by broth microdilution method (reference value: 32 microg/ml)", "type": "functional", "conditions": "isolate PA259-96918, 18 h"}, "Pseudomonas aeruginosa [8]": {"tested_on": "Pseudomonas aeruginosa", "assay": "Potentiation of minocycline-induced antimicrobial activity against MDR/XDR Pseudomonas aeruginosa isolate 91433 devoid of GyrA Thr83Ile mutant assessed as minocycline MIC80 incubated for 18 hrs by broth microdilution method (reference value: 32 microg/ml)", "type": "functional", "conditions": "isolate 91433, 18 h"}, "Pseudomonas aeruginosa [9]": {"tested_on": "Pseudomonas aeruginosa", "assay": "Potentiation of rifampicin-induced antimicrobial activity against MDR/XDR Pseudomonas aeruginosa isolate 91433 devoid of GyrA Thr83Ile mutant assessed as rifampicin MIC80 incubated for 18 hrs by broth microdilution method (reference value: 16 microg/ml)", "type": "functional", "conditions": "isolate 91433, 18 h"}, "Pseudomonas aeruginosa [10]": {"tested_on": "Pseudomonas aeruginosa", "assay": "Potentiation of ciprofloxacin-induced antibacterial activity against MDR/XDR Pseudomonas aeruginosa isolate 91433 devoid of GyrA T83I mutant assessed as fold reduction in ciprofloxacin MIC at 9 uM incubated for 18 hrs by broth microdilution method", "type": "functional"}, "Pseudomonas aeruginosa [11]": {"tested_on": "Pseudomonas aeruginosa", "assay": "Potentiation of minocycline-induced antibacterial activity against wild type Pseudomonas aeruginosa PAO1 assessed as fold reduction in minocycline MIC at 9 uM incubated for 18 hrs by broth microdilution method", "type": "functional", "outline": "as §1"}, "Pseudomonas aeruginosa [12]": {"tested_on": "Pseudomonas aeruginosa", "assay": "Potentiation of minocycline-induced antibacterial activity against MDR/XDR Pseudomonas aeruginosa isolate PA259-96918 harboring GyrA T83I mutant assessed as fold reduction in minocycline MIC at 9 uM incubated for 18 hrs by broth microdilution method", "type": "functional"}, "Pseudomonas aeruginosa [13]": {"tested_on": "Pseudomonas aeruginosa", "assay": "Potentiation of rifampicin-induced antibacterial activity against MDR/XDR Pseudomonas aeruginosa isolate 101885 harboring GyrA T83I mutant assessed as fold reduction in rifampicin MIC at 9 uM incubated for 18 hrs by broth microdilution method", "type": "functional", "outline": "as §1"}, "Acinetobacter baumannii [14]": {"tested_on": "Acinetobacter baumannii", "assay": "Synergistic antibacterial activity against multidrug-resistant Acinetobacter baumannii ATCC 17978 assessed as fractional inhibitory concentration index in presence of rifampicin incubated for 18 hrs by broth dilution method", "type": "functional"}, "Escherichia coli [15]": {"tested_on": "Escherichia coli", "assay": "Antimicrobial activity against Escherichia coli 94474 incubated for 18 hrs by broth dilution method", "type": "functional", "conditions": "Escherichia coli, 94474, 18 h", "outline": "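CLSI broth microdilution. Overnight cultures were adjusted to 0.5 McFarland in saline, diluted 1:50 in Mueller-Hinton broth, and inoculated at a final 5 × 10^5 CFU/mL. Compounds were tested as 2-fold serial dilutions and incubated 18 h at 37 °C. MIC was the lowest concentration with no visible turbidity, confirmed by absorbance at 590 nm.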"}, "Acinetobacter baumannii [16]": {"tested_on": "Acinetobacter baumannii", "assay": "Synergistic antibacterial activity against multidrug-resistant Acinetobacter baumannii AB92247 assessed as fractional inhibitory concentration index in presence of rifampicin incubated for 18 hrs by broth dilution method", "type": "functional"}, "Escherichia coli [17]": {"tested_on": "Escherichia coli", "assay": "Synergistic antibacterial activity against Escherichia coli ATCC 25922 assessed as fractional inhibitory concentration index in presence of minocycline incubated for 18 hrs by broth dilution method", "type": "functional", "outline": "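Checkerboard titration of the adjuvant against the antibiotic, run under the CLSI microdilution conditions (MHB, 5 × 10^5 CFU/mL, 18 h, 37 °C). Each agent's FIC is its MIC in combination divided by its MIC alone; FICI is the sum of the two FICs. FICI ≤0.5 was read as synergy, >0.5–4.0 as no interaction, and >4.0 as antagonism.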"}, "[18]": {"assay": "Toxicity in Galleria mellonella larvae assessed as tolerability by measuring larval survival at 100 mg/kg incubated for > 96 hrs", "type": "organism-based", "conditions": "in vivo", "outline": "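Uninfected G. mellonella larvae, ten per group, were injected with agent alone at 100 or 200 mg/kg. Larvae were held at 37 °C and monitored for survival for 96 h.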"}, "Pseudomonas aeruginosa [19]": {"tested_on": "Pseudomonas aeruginosa", "assay": "Antimicrobial activity against XDR Pseudomonas aeruginosa isolate PA264 infected in Galleria mellonella larvae assessed as increase in survival rate co-administered with rifampicin at 2 hrs post-inoculation measured every 6 hrs for upto 24 hrs", "type": "functional, organism-based", "outline": "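G. mellonella larvae each received an injection of about 5 CFU of PA264 (culture adjusted to 0.5 McFarland, then diluted in PBS to 5 × 10^2 CFU/mL) and were held 2 h at 37 °C. A single injection followed: rifampicin plus adjuvant at 25+25, 50+50 or 75+75 mg/kg, or PBS. Larvae were kept at 37 °C and scored every 6 h up to 24 h; no response to touch counted as dead. Total n=30 per group; Kaplan-Meier analysis.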"}, "Klebsiella pneumoniae [20]": {"tested_on": "Klebsiella pneumoniae", "assay": "Potentiation of rifampicin-induced antibacterial activity against Klebsiella pneumoniae 116381 assessed as fold reduction in rifampicin MIC at 4.1 uM incubated for 18 hrs by broth dilution method", "type": "functional", "outline": "as §2"}}}
{"smiles": "COc1c(N2C[C@@H]3CCCN(CCCCCCCCCCCCO[C@@H]4[C@@H](O)[C@H](N)C[C@H](N)[C@H]4O[C@H]4O[C@H](CN)[C@@H](O)C[C@H]4N)[C@@H]3C2)c(F)cc2c(=O)c(C(=O)O)cn(C3CC3)c12.Cl.Cl.Cl.Cl.Cl", "values": [{"measurement": "fold change (FC)", "setting": "Pseudomonas aeruginosa [1]", "result": 64}, {"measurement": "fold change (FC)", "setting": "Pseudomonas aeruginosa [2]", "result": 32}, {"measurement": "MIC50", "setting": "Pseudomonas aeruginosa [3]", "result": 0.06, "unit": "µg/mL"}, {"measurement": "MIC50", "setting": "Pseudomonas aeruginosa [4]", "result": 0.06, "unit": "µg/mL"}, {"measurement": "fold change (FC)", "setting": "Klebsiella pneumoniae [5]", "result": ">=1024"}, {"measurement": "Activity", "setting": "Pseudomonas aeruginosa [6]", "result": 100, "unit": "%"}, {"measurement": "MIC80", "setting": "Pseudomonas aeruginosa [7]", "result": 1, "unit": "µg/mL"}, {"measurement": "MIC80", "setting": "Pseudomonas aeruginosa [8]", "result": 1, "unit": "µg/mL"}, {"measurement": "MIC80", "setting": "Pseudomonas aeruginosa [9]", "result": 0.13, "unit": "µg/mL"}]}
{"smiles": "Cl.Cl.Cl.Cl.Cl.Cl.NC[C@H]1O[C@H](O[C@H]2[C@H](OCCCCCCCCCCN3CCN(Cc4cccc5ccccc45)CC3)[C@@H](O)[C@H](N)C[C@@H]2N)[C@H](N)C[C@@H]1O", "values": [{"measurement": "fold change (FC)", "setting": "Pseudomonas aeruginosa [10]", "result": 8}, {"measurement": "fold change (FC)", "setting": "Pseudomonas aeruginosa [11]", "result": 16}, {"measurement": "fold change (FC)", "setting": "Pseudomonas aeruginosa [12]", "result": 64}, {"measurement": "fold change (FC)", "setting": "Pseudomonas aeruginosa [13]", "result": 128}]}
{"smiles": "Cl.Cl.Cl.Cl.Cl.NC[C@H]1O[C@H](O[C@H]2[C@H](OCCCCCCCCCCCCN3CCN(c4cc5c(cc4F)c(=O)c(C(=O)O)cn5C4CC4)CC3)[C@@H](O)[C@H](N)C[C@@H]2N)[C@H](N)C[C@@H]1O", "values": [{"measurement": "fractional inhibitory concentration index (FICI)", "setting": "Acinetobacter baumannii [14]", "result": 0.016}, {"measurement": "MIC", "setting": "Escherichia coli [15]", "result": "> 128", "unit": "µg/mL"}, {"measurement": "fractional inhibitory concentration index (FICI)", "setting": "Acinetobacter baumannii [16]", "result": 0.039}, {"measurement": "fractional inhibitory concentration index (FICI)", "setting": "Escherichia coli [17]", "result": 0.504}, {"measurement": "Activity", "setting": "[18]", "result": "Non-Toxic"}, {"measurement": "Activity", "setting": "Pseudomonas aeruginosa [19]", "result": "Dose-dependent effect"}, {"measurement": "fold change (FC)", "setting": "Klebsiella pneumoniae [20]", "result": ">=128"}]}
